Assay results of several laboratories.
Compare with care: the assays were run in different laboratories.
Target: Receptor-interacting serine/threonine-protein kinase 2 (RIPK2, Homo sapiens, UniProt O43353)

CN(C)c1nccc(-c2cnn3ncccc23)n1 — remaining binding (binding; 1 µM): 100%
CCN1CCN(Cc2ccc(C(=O)Nc3ccc(C)c(Oc4ccc5c(c4)CC(=O)N5)c3)cc2C(F)(F)F)CC1 — remaining binding (binding, competition with immobilised ligand; 1 µM): 100%
COc1cnc(Nc2cccc(S(N)(=O)=O)c2)nc1N1CCN(c2ccccc2)CC1 — remaining binding (binding, competition with immobilised ligand; 1 µM): 100%
O=C(c1ccc(Nc2ncc(Cl)c(-c3cc4ccccc4s3)n2)cc1)N1CCC(N2CCCC2)CC1 — remaining binding (binding, competition with immobilised ligand; 1 µM): 98%
Nc1ncc2c(n1)-c1c([nH]c3ccc(C#CC4CC4)cc13)CCCC2 — remaining binding (binding, competition with immobilised ligand; 1 µM): 100%
CO[C@H]1CC[C@H](CNc2ccc(S(=O)(=O)NC(=O)c3ccc(N4CCN(CC5=C(c6ccc(Cl)cc6)CC(C)(C)CC5)CC4)cc3Oc3cnc4[nH]ccc4c3)cc2[N+](=O)[O-])CC1 — remaining binding (cell-free assay, competition with immobilised ligand; 1 µM): 85%
CC1CCCN1c1nccc(-c2cnn3ncccc23)n1 (stereo not shown) — remaining binding (binding; 1 µM): 89%
C[C@@H]1CN(c2cc(-c3nn(C)c4ccc(OC5(C)CC5)cc34)ncn2)C[C@H](C)O1 — remaining binding (cell-free assay, competition with immobilised ligand; 1 µM): 100%
O=C(NCC1CCOCC1)c1n[nH]cc1NC(=O)c1c(F)cccc1F — remaining binding (binding, competition with immobilised ligand; 1 µM): 100%
C=CC(=O)N1CCC(C(=O)NCC(=O)N2CCN(c3nc(-c4cnc(N)nc4C(F)F)nc(N4CCOCC4)n3)CC2)CC1 — remaining binding (binding, competition with immobilised ligand; 1 µM): 100%
O=C(NCCCN1CCOCC1)c1ccc(Nc2ncc(Cl)c(-c3ccc(Cl)s3)n2)cc1 — remaining binding (binding, competition with immobilised ligand; 1 µM): 100%
c1cncc(-c2cccc(Nc3nccc(NC4CCCCC4)n3)c2)c1 — remaining binding (binding, competition with immobilised ligand; 10 µM): 39%
FC(F)(F)Oc1cccc(-c2cnc3ccc(-c4ccncc4)nn23)c1 — remaining binding (binding, competition with immobilised ligand; 5 µM): 42%
c1ccc(N2CCN(Cc3nc4ccccc4[nH]3)CC2)nc1 — remaining binding (binding, competition with immobilised ligand; 1 µM): 100%
CN(c1nccc(-c2cnn3ncccc23)n1)C1CC1 — remaining binding (binding; 1 µM): 87%
Cc1cc(NC(=O)c2cccc(S(F)(F)(F)(F)F)c2)cc(-n2ccn3nc(-c4cccnc4)cc23)c1 — remaining binding (cell-free assay, competition with immobilised ligand; 1 µM): 88.6%
CN(C)c1nccc(-c2cnc3ncccn23)n1 — remaining binding (binding; 1 µM): 98%
Cc1c[nH]c2nccc(Oc3c(F)cc(Nc4cc(Cl)nc(N)n4)cc3F)c12 — remaining binding (cell-free assay, competition with immobilised ligand; 0.1 µM): 92%
C[C@@H]1CCN(c2nccc(-c3cnn4ncccc34)n2)C1 — remaining binding (binding; 1 µM): 91%
O=C(c1ccc(Nc2nccc(-c3cc4ccccc4s3)n2)cc1)N1CCC(N2CCCC2)CC1 — remaining binding (binding, competition with immobilised ligand; 1 µM): 79%
N[C@H]1CCN(c2nccc(-c3cnn4ncccc34)n2)C1 — remaining binding (binding; 1 µM): 100%
O=C(NC[C@@H]1[C@H]2CN(C(=O)OCc3cc(C(F)(F)F)cc(C(F)(F)F)c3)C[C@@H]12)c1ccc2[nH]nnc2c1 — remaining binding (cell-free assay, competition with immobilised ligand; 1 µM): 64%
